According to PMC9075506 (RSC Advances, 2019):
Like-named read-outs stand apart in the source and are kept apart here.

Legend:
[1] = format: in vitro ADME, rat; settings: n = 3; for Stability, autosampler (20 °C, 4 h), RE: processed rat plasma; for Stability, long-term (−80 °C, 30 d), RE / Stability, short-term (4 °C, 48 h), RE / Stability, three freeze–thaw cycles, RE: rat plasma
Outline: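 Plasma (50 μL) precipitated with methanol/acetonitrile (1:1) containing internal standard (10 ng mL−1), vortexed 3 min, centrifuged 12 000 g for 10 min. Supernatant was run on C18 UFLC with a 0.1% formic acid/acetonitrile gradient at 0.5 mL min−1, detected by positive-ESI MRM. Quantified by analyte/IS peak-area ratio against a 1/x2-weighted linear calibration; accuracy given as RE (%).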

[2] = Pharmacokinetic study in 6-OHDA-induced PD rats after oral administration; format: in vivo; settings: rat, plasma
[3] = Pharmacokinetic study in sham rats after oral administration of PLA; format: in vivo; settings: rat, plasma, 50 mg/kg
[4] = normal rats, oral administration of PLA, tissue distribution; cited from earlier work
[5] = high QC: spiked 160 ng mL^−1 (PLTR 4000 ng mL^−1)
[6] = low QC: spiked 0.6 ng mL^−1 (PLTR 15 ng mL^−1)
[7] = medium QC: spiked 10 ng mL^−1 (PLTR 250 ng mL^−1)

Compound | Stability, autosampler (20 °C, 4 h), RE [1, 5] [%] | Stability, autosampler (20 °C, 4 h), RE [1, 6] [%] | Stability, autosampler (20 °C, 4 h), RE [1, 7] [%] | Stability, long-term (−80 °C, 30 d), RE [1, 5] [%] | Stability, short-term (4 °C, 48 h), RE [1, 5] [%] | Stability, three freeze–thaw cycles, RE [1, 5] [%] | Stability, long-term (−80 °C, 30 d), RE [1, 6] [%] | Stability, short-term (4 °C, 48 h), RE [1, 6] [%] | Stability, three freeze–thaw cycles, RE [1, 6] [%] | Stability, long-term (−80 °C, 30 d), RE [1, 7] [%] | Stability, short-term (4 °C, 48 h), RE [1, 7] [%] | Stability, three freeze–thaw cycles, RE [1, 7] [%] | AUC(0-t) ([2]; 50 mg/kg) [ng·h/mL] | Cmax ([2]; 50 mg/kg) [ng/mL] | MRT ([2]; 50 mg/kg) [h] | Tmax ([2]; 50 mg/kg) [h] | half-life ([2]; 50 mg/kg) [h] | Cmax [3] [ng/mL] | MRT [3] [h] | Tmax [3] [h] | further results
CC(C)CNC(=O)/C=C/C=C/c1ccc2c(c1)OCO2 [PPL, piperlonguminine] | −5.63 | −4.78 | 5.33 | −1.04 | −3.75 | 0.63 | −4.78 | −9.22 | −12.61 | 8.00 | 7.33 | 6.67 | 242 ± 57.2 | 97.3 ± 18 | 2.98 ± 0.84 | 0.45 ± 0.21 | 2.42 ± 1.23 | 89.1 ± 41.7 | 4.6 ± 1.33 | 0.45 ± 0.11 | AUC(0-inf) ([2]; 50 mg/kg): 245 ± 57.5 ng·h/mL; AUC(0-inf) [3]: 318 ± 123 ng·h/mL; AUC(0-t) [3]: 302 ± 116 ng·h/mL; half-life [3]: 3.68 ± 1.32 h; Crossing of the blood–brain barrier [4]: could cross the blood–brain barrier
O=C(/C=C/C=C/c1ccc2c(c1)OCO2)N1CCCCC1 [PPR, piperine] | −5.00 | −2.67 | 7.67 | 0.21 | −2.92 | 0.42 | −7.44 | −4.06 | −5.06 | 10.33 | 11.33 | 9.67 | 9700 ± 2670 | 978 ± 214 | 5.99 ± 0.63 | 4 ± 1.41 | 3.65 ± 3.45 | 1000 ± 146 | 6.83 ± 0.44 | 4.8 ± 2.28 | AUC(0-inf) ([2]; 25 mg/kg): 7120 ± 1770 ng·h/mL; AUC(0-t) ([2]; 25 mg/kg): 7110 ± 1770 ng·h/mL; Cmax ([2]; 25 mg/kg): 825 ± 241 ng/mL; MRT ([2]; 25 mg/kg): 6.27 ± 0.56 h; Tmax ([2]; 25 mg/kg): 2.95 ± 2.06 h; half-life ([2]; 25 mg/kg): 2.41 ± 0.34 h; half-life [3]: 3.4 ± 2.15 h; Crossing of the blood–brain barrier [4]: could cross the blood–brain barrier
O=C(/C=C/CCc1ccc2c(c1)OCO2)N1CCCCC1 [PPRA, piperanine] | −9.38 | −2.28 | 7.33 | −6.25 | −8.33 | −4.79 | 0.94 | −3.50 | 4.67 | 6.33 | 10.00 | 7.33 | 136 ± 45.6 | 123 ± 57.6 | 2.43 ± 1.52 | 0.18 ± 0.09 | 2.8 ± 1.71 | 160 ± 120 | 3.72 ± 1.3 | 0.18 ± 0.09 | AUC(0-inf) ([2]; 50 mg/kg): 137 ± 45.3 ng·h/mL; AUC(0-inf) [3]: 230 ± 150 ng·h/mL; AUC(0-t) [3]: 225 ± 155 ng·h/mL; half-life [3]: 4.16 ± 1.32 h
